# Experimental data from PubChem BioAssay.
# Activity calls are given as the source filed them.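 How the source made its calls, unless noted: active means viability at or under a set limit in both replicates, limit being median viability minus 3 SD (cut at about 48% in these data, passing the limit was not always enough); inconclusive means at or under the limit in just one replicate; inactive means at or above the limit in both replicates.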
# Assays:
# [1] = HUVEC growth inhibition – cell-based, human, primary screen (AID 575;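 active means viability at or below 30% in both replicate assays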;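 further: 100% = median of untreated cell wells with 0.1% DMSO on each plate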); conditions: HUVEC proliferation, CellTiter-Glo luminescence, 72 h; at 10 µM; stronger effect = lower value
# Method in brief: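 Assay system: primary human umbilical vein endothelial cells / Buffer or medium: endothelial basal medium with 2% FBS plus growth supplements / Compound dosing: one dose, 10 µM final, 0.1% DMSO / Timing: 72 h treatment at 37 °C / Signal: CTG luminescence / Benchmarks: 32 DMSO-only cell-control wells (high), 32 MePR drug-control wells (low) per plate / Plate: collagen-coated 384-well format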
# [2] = H69AR cell proliferation blockers – human, duplicate replicates, primary screen (AID 580); conditions: H69AR lung tumor cells viability, ATP luminescence, 72 h; at 10 µM; stronger effect = lower value;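 further: 100% = mean luminescence of untreated wells and 0% = no signal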
# [3] = MRP1 drug-resistance reversers in H69AR cells – cell-based, doxorubicin co-treatment, pilot screen (AID 601;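 active means viability loss from added drug above about 55%, and viability with drug at most 40%, in both replicates, limit read from the data, passing the limit was not always enough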); conditions: CellTiter-Glo, 72 h, at 10 µM; for differential viability (reversal): stronger effect = higher value
# [4] = yeast transport mutant growth inhibition pilot in 384-well plates, post-Golgi transport modulator project (AID 636; in the data active means inhibition above about 31%); conditions: absorbance 615 nm, about 18 h, stronger effect = higher value
# [5] = growth suppression of yeast trafficking mutant, preliminary HTS, modulators of trafficking downstream of Golgi apparatus project, 1536-format plate, OD 615 nm (AID 637; in the data active means inhibition above about 30%); conditions: yeast transport mutant growth, absorbance 615 nm, 18 h; stronger effect = higher value
# [6] = H69AR cells + 2 uM doxorubicin, measured here: viability with 2 uM doxorubicin, stronger effect = lower value
# [7] = H69AR cells, compound alone cytotoxicity
SMILES,viability [1],viability [2],differential viability (reversal) ([3]; H69AR cells + 2 uM doxorubicin),"viability [3, 6]","viability [3, 7]",inhibition [4],inhibition [5]
CC(=O)Nc1ccc(NC2=CC(=O)CC(C)(C)C2)cc1,109% (inactive),109% (inactive),24.2% (inactive),85%,109%,-3.38% (inactive),5.08% (inactive)
O=C1CC(Sc2nnc(-c3ccccc3)o2)C(=O)N1c1ccccc1 (stereo not given),96.3% (inactive),2.27% (active),-6.77% (inactive),9.04%,2.27%,-6.13% (inactive),-1.11% (inactive)
COc1ccc(NC(=O)c2ccco2)cc1NC(=O)c1cccs1,92.2% (inactive),88.5% (inactive),-3.49% (inactive),92%,88.5%,0.13% (inactive),13.8% (inactive)
COC(=O)c1ccccc1NC(=O)c1noc2c1CC(C(C)(C)C)CC2 (stereo not given),112% (inactive),107% (inactive),14.2% (inactive),92.9%,107%,-1.17% (inactive),0.63% (inactive)
COc1cc(NS(=O)(=O)c2cccc3nsnc23)c(C(=O)O)cc1OC,102% (inactive),102% (inactive),8.71% (inactive),93.4%,102%,-1.43% (inactive),-1.9% (inactive)
COc1ccc(C2C(C(C)=O)=C(C)N=c3s/c(=C\c4ccc5c(c4)OCO5)c(=O)n32)c(OC)c1 (stereo not given),77.2% (inactive),99.7% (inactive),-2.84% (inactive),103%,99.7%,-2.08% (inactive),-4.76% (inactive)
COc1ccc(CCNc2oc(Cc3cccc4ccccc34)nc2C#N)cc1OC,68.8% (inactive),73.1% (inactive),-7.3% (inactive),80.4%,73.1%,-5.07% (inactive),1.9% (inactive)
COc1ccc(C)cc1NC(=O)CCN1CCCC1,105% (inactive),97.5% (inactive),9.77% (inactive),87.7%,97.5%,-6.13% (inactive),1.11% (inactive)
CCCn1c(SCC(=O)NCc2ccco2)nc2c1c(=O)n(C)c(=O)n2C,87.6% (inactive),94.4% (inactive),15.9% (inactive),78.5%,94.4%,-7.87% (inactive),2.38% (inactive)
O=C(CN1C(=O)COc2ccccc21)NCCCN1CCc2ccccc2C1,83.2% (inactive),94.8% (inactive),11.6% (inactive),83.2%,94.8%,-1.69% (inactive),9.05% (inactive)
CCC1(CC)C(=O)C(C)(C)C(=O)OC1c1cccs1 (stereo not given),120% (inactive),90.7% (inactive),5.04% (inactive),85.7%,90.7%,-2.89% (inactive),2.86% (inactive)
CCCN(CCC)CCCNS(=O)(=O)c1ccc2c(c1)oc(=O)n2C,92.2% (inactive),94.7% (inactive),0.825% (inactive),93.8%,94.7%,-4.4% (inactive),-4.44% (inactive)
CCc1c(C)nc(N2CCN(Cc3ccccc3)CC2)[nH]c1=O,115% (inactive),103% (inactive),18.8% (inactive),84.6%,103%,-0.53% (inactive),0.32% (inactive)
CN1CCN(c2nc(-c3ccncc3)nc3ccccc23)CC1,78.3% (inactive),78.3% (inactive),49.5% (inactive),28.8%,78.3%,-5.47% (inactive),1.75% (inactive)
O=C(COC(=O)c1ccc(NS(=O)(=O)c2ccc3c(c2)OCCO3)cc1)NCC1CCCO1 (stereo not given),104% (inactive),107% (inactive),11.2% (inactive),95.8%,107%,-1.69% (inactive),-7.78% (inactive)
CCOC(=O)C1CCN(C(=O)CN(Cc2ccccc2)S(C)(=O)=O)CC1,112% (inactive),92.1% (inactive),-1.19% (inactive),93.3%,92.1%,-6.4% (inactive),2.7% (inactive)
Cc1cc(N2C(=O)C(O)=C(C(=O)c3ccc(C)o3)C2c2cccs2)no1 (stereo not given),64.2% (inactive),79.9% (inactive),-4.59% (inactive),84.5%,79.9%,-2.13% (inactive),-6.03% (inactive)
CN(C)S(=O)(=O)Nc1ccccc1C(N)=O,90.8% (inactive),98.4% (inactive),13.8% (inactive),84.6%,98.4%,-6% (inactive),0.63% (inactive)
O=C(CSc1nnc(-c2ccccc2)o1)N1CCc2ccccc2C1,85.3% (inactive),93.1% (inactive),0.04% (inactive),93.1%,93.1%,-4.53% (inactive),-5.24% (inactive)
O=C(O)c1ccc(-n2nnnc2Oc2ccccc2C(=O)N2CCOCC2)cc1,108% (inactive),102% (inactive),16.1% (inactive),85.7%,102%,-1.97% (inactive),-2.7% (inactive)

SMILES,viability [1],viability [2],differential viability (reversal) ([3]; H69AR cells + 2 uM doxorubicin),"viability [3, 6]","viability [3, 7]",inhibition [4],inhibition [5]
CCCCNC(=O)OC(C)CNC(=O)Oc1cccc(C)c1 (stereo not given),75.7% (inactive),93.8% (inactive),1.64% (inactive),92.2%,93.8%,-4.08% (inactive),3.49% (inactive)
CC(C)NC(=O)NC(=O)COc1cccc2c1OC(C)(C)C2,97.1% (inactive),105% (inactive),16.9% (inactive),87.9%,105%,-3.38% (inactive),0.79% (inactive)
COc1cccc(-c2noc(CCC(=O)NC3CCCCC3)n2)c1,91.5% (inactive),97.6% (inactive),0.295% (inactive),97.3%,97.6%,-2.63% (inactive),-5.4% (inactive)
C=CCC(Nc1ccco1)c1ccccc1 (stereo not given),95.8% (inactive),102% (inactive),14.1% (inactive),87.8%,102%,-3.55% (inactive),-0.32% (inactive)
COc1ccc(-c2coc3c(CN4CCCCC4)c(O)c(CN4CCCCC4)c(O)c3c2=O)cc1,76.7% (inactive),1.48% (active),-0.025% (inactive),1.5%,1.48%,0% (inactive),6.19% (inactive)
COc1ccc(CN2C(=O)C(O)(CC(=O)c3c(C)n[nH]c3C)c3ccccc32)cc1OC (stereo not given),105% (inactive),95.4% (inactive),3.36% (inactive),92%,95.4%,-0.53% (inactive),-4.44% (inactive)
Cc1cc(C)cc(Nc2ncc3c(n2)CC(c2ccco2)CC3=O)c1 (stereo not given),86.1% (inactive),88.3% (inactive),1% (inactive),87.3%,88.3%,-6.67% (inactive),3.17% (inactive)
COc1ccc(OC)c(NC(=O)Cc2coc3ccc(C)cc23)c1,76.7% (inactive),82.1% (inactive),3.86% (inactive),78.3%,82.1%,-6.05% (inactive),0.48% (inactive)
O=C(CCCN1C(=O)c2ccccc2C1=O)NCc1cccnc1,95.9% (inactive),94.2% (inactive),2.95% (inactive),91.3%,94.2%,-2.13% (inactive),-3.49% (inactive)
CCc1nccn1S(=O)(=O)c1ccc2ccc(C)cc2c1,105% (inactive),91.3% (inactive),-2.18% (inactive),93.5%,91.3%,2.24% (inactive),-3.49% (inactive)
Cc1onc(-c2c(Cl)cccc2Cl)c1C(=O)NCCCN1CCOCC1,108% (inactive),100% (inactive),-1.13% (inactive),101%,100%,-2.5% (inactive),-2.22% (inactive)
CC1(C)CC(=O)c2cc(OCC(=O)N3CCN(c4ccccc4F)CC3)ccc2O1,99.1% (inactive),91.8% (inactive),2.9% (inactive),88.9%,91.8%,-0.13% (inactive),2.06% (inactive)
CC1(C)CC(=O)C=C(NCCN2CCN(C(=O)Nc3ccccc3)CC2)C1,103% (inactive),96.4% (inactive),6.64% (inactive),89.8%,96.4%,-5.07% (inactive),3.97% (inactive)
Cc1ccc(NCc2nnc(SCC(=O)NCc3ccco3)n2CC2CCCO2)cc1Cl (stereo not given),85.6% (inactive),88.5% (inactive),-7.28% (inactive),95.8%,88.5%,5% (inactive),-3.17% (inactive)
O=C(C1CCN(S(=O)(=O)c2ccc(-n3cnnn3)cc2)CC1)N1CCN(c2ccccc2)CC1,103% (inactive),94.5% (inactive),2.88% (inactive),91.6%,94.5%,-1.43% (inactive),0.48% (inactive)
C=CCNc1oc(-c2cccc3ccccc23)nc1C#N,92.5% (inactive),84.8% (inactive),0.75% (inactive),84.1%,84.8%,-5.47% (inactive),-0.95% (inactive)
O=C(NCCc1ccccc1)c1cc(-c2ccco2)on1,81.3% (inactive),88.6% (inactive),–,–,–,-4.08% (inactive),7.94% (inactive)
N#CCSCC(=O)Nc1ccc(F)cc1,91.7% (inactive),93.1% (inactive),9.54% (inactive),83.6%,93.1%,-3.68% (inactive),0% (inactive)
Cc1cc(C)c(OCC(=O)Nc2cccc(O)c2)cc1C,78.2% (inactive),101% (inactive),3.2% (inactive),97.7%,101%,-5.07% (inactive),3.97% (inactive)
